Laboratory results published in BindingDB's records for doi:10.1021/jm0003844 (Pfizer, 2001).

Target: Human immunodeficiency virus type 1 protease (Human immunodeficiency virus 1, UniProt Q72874)
Test: HIV-1 protease inhibition.
In short: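 Affinity-purified HIV-1 protease (1.5 nM final) with 40 µM peptide substrate His-Lys-Ala-Arg-Val-Leu-(p-NO2-Phe)-Glu-Ala-Nle-Ser-NH2 and 1.0% DMSO. Buffer: 80 mM MES, 160 mM NaCl, 1.0 mM DTT, 1.0 mM EDTA, 0.1% PEG 8000, pH 6.2. Incubated 60 min at 37 °C, then quenched with TFA (2% final). Products separated by reverse-phase HPLC and read at 220 nm. Percent control derived from % conversion with vs without inhibitor; IC50 then determined.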

SMILES: Cc1cc(SC2C(=O)CC(CCc3ccsc3CO)(C(C)C)OC2=O)c(C(C)(C)C)cc1CO (centres undefined) [3-(2-tert-Butyl-4-hydroxymethyl-5-methyl-phenylsulfanyl)-4-hydroxy-6-[2-(2-hydroxymethyl-thiophen-3-yl)-ethyl]-6-isopropyl-5,6-dihydro-pyran-2-one]
- IC50: 14 nM

SMILES: Cc1cc(SC2C(=O)CC(CCc3cscn3)(C(C)C)OC2=O)c(C(C)(C)C)cc1CO (centres undefined) [3-(2-tert-Butyl-4-hydroxymethyl-5-methyl-phenylsulfanyl)-4-hydroxy-6-isopropyl-6-(2-thiazol-4-yl-ethyl)-5,6-dihydro-pyran-2-one]
- IC50: 1.3 nM

SMILES: Cc1cc(SC2C(=O)CC(CCc3nc(C(C)C)cs3)(C(C)C)OC2=O)c(C(C)(C)C)cc1CO (centres undefined) [3-(2-tert-Butyl-4-hydroxymethyl-5-methyl-phenylsulfanyl)-4-hydroxy-6-isopropyl-6-[2-(4-isopropyl-thiazol-2-yl)-ethyl]-5,6-dihydro-pyran-2-one]
- IC50: 14 nM

SMILES: Cc1cc(SC2C(=O)CC(CCc3ncsc3C)(C(C)C)OC2=O)c(C(C)(C)C)cc1CO (centres undefined) [3-(2-tert-Butyl-4-hydroxymethyl-5-methyl-phenylsulfanyl)-4-hydroxy-6-isopropyl-6-[2-(5-methyl-thiazol-4-yl)-ethyl]-5,6-dihydro-pyran-2-one]
- IC50: 1.3 nM
